Measurements as given in ChEMBL document CHEMBL1949587 (Bioorg Med Chem, 2012).
In brackets after ≈: the same amount, converted by molar mass. Activity calls are given as the source filed them. No cut-off for these calls is given here.

Assays:
[1] = target: Leukocyte tyrosine kinase receptor (Homo sapiens, UniProt P29376); experiment: Inhibition of LTK
COLO 205 = experiment: Antiproliferative activity against human COLO205 cells assessed as cell growth inhibition; type: cell-based
K562 = experiment: Antiproliferative activity against human K562 cells assessed as cell growth inhibition; type: cell-based
NCI-H460 = experiment: Antiproliferative activity against PTX-resistant human NCI-H460 cells assessed as cell growth inhibition; type: cell-based
[2] = Antiproliferative activity against human KG1a cells assessed as cell growth inhibition; type: cell-based; conditions: KG-1a
[3] = Cmax in nude mouse at 30 mg/kg, po by LC-MS/MS analysis; type: ADME, organism-based; parameters: dose 30 mg/kg, route oral; conditions: in vivo
In short: (§1)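 Female nude mice given single oral dose in DMSO/Cremophor EL/1% Tween 80 (1:1:8 v/v/v) by stomach sonde. Blood taken at 30 min, 1, 2, 4, 7 and 24 h (n = 2/time point). Plasma precipitated with CH3CN/MeOH plus internal standard, filtered, measured by LC-MS/MS (LLOQ 20 ng/mL). Parameters by non-compartmental analysis; CL given as CL/F.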

PANC-1 = experiment: Antiproliferative activity against human PANC1 cells assessed as cell growth inhibition; type: cell-based
Calu-6 [4] = experiment: Antitumor activity against human Calu6 cells xenografted in po dosed BALB/c mouse assessed as tumor growth inhibition administered qd for 11 days; type: functional; conditions: for ED50: Calu-6, po, 264 h
In short: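 Calu-6 cells in Hanks' balanced salt solution, 5.0 × 10⁶ per mouse, implanted s.c. in flank of female Balb/c nude mice. Once tumors reached 150 mm³, oral dosing once daily for 11 days. Tumor volume = 1/2 × long × short² diameter; growth inhibition from volume change in treated versus control group.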

Ephrin type-A receptor 2 = Ephrin type-A receptor 2 (Homo sapiens, UniProt P29317); experiment: Inhibition of EPHA2
Sequence of Ephrin type-A receptor 2 (P29317 whole entry): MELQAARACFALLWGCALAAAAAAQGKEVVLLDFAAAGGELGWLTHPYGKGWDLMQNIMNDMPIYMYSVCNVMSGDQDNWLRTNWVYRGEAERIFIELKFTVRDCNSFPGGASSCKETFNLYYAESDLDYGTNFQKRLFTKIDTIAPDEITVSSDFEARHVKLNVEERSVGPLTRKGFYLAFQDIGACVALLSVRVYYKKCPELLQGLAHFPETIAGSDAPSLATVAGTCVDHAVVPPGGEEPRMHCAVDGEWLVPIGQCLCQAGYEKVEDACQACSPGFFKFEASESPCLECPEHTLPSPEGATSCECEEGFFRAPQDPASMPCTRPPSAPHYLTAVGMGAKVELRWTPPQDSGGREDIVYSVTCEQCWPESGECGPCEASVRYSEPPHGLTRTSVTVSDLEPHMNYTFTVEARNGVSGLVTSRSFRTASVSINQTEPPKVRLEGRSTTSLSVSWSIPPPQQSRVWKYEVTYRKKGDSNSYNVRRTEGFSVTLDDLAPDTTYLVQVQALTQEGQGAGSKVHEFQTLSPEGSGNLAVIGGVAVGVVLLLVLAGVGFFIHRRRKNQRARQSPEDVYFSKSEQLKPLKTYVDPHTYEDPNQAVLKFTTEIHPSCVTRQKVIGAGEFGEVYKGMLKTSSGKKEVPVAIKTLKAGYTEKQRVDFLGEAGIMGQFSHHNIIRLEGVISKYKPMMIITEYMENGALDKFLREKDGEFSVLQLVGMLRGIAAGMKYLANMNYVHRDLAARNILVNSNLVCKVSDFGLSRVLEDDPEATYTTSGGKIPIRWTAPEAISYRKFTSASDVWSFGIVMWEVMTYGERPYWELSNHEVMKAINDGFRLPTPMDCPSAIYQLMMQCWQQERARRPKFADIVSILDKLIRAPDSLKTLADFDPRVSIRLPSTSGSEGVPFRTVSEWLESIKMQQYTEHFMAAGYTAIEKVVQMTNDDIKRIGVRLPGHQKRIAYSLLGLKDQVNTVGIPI

[5] = target: Cyclin-dependent kinase 2 (Homo sapiens, UniProt P24941); experiment: Inhibition of CDK2
C32 = experiment: Antiproliferative activity against human C32 cells assessed as cell growth inhibition; type: cell-based
Calu-6 [6] = experiment: Antiangiogenic activity in human Calu6 cells xenografted in BALB/c mouse assessed as microvessel density reduction at 1 to 10 mg/kg, po qd for 11 days measured 24 hrs after last postdose by immunohistochemical staining method; type: functional, organism-based
In short: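 Female Balb/c nude mice given Calu-6 cells s.c. in the flank, 5.0×10⁶ cells per mouse. Dosing was oral, once daily for 11 days, starting once tumors reached 150 mm³. Tumors taken 24 h after the last dose and frozen-sectioned from the mid-portion. Vessels stained with anti-mouse CD31 and counted by image analysis. Density decrease expressed against control.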

[7] = Apparent oral clearance in nude mouse at 30 mg/kg, po by LC-MS/MS analysis; type: ADME, organism-based; parameters: dose 30 mg/kg, route oral; conditions: in vivo; in short: as §1
[8] = Inhibition of PKA
CWR22R = experiment: Antiproliferative activity against human 22Rv1 cells assessed as cell growth inhibition; type: cell-based
WiDr = experiment: Antiproliferative activity against human WiDr cells assessed as cell growth inhibition; type: cell-based
CEM/C2 = experiment: Antiproliferative activity against human CEM/C2 cells assessed as cell growth inhibition; type: cell-based
[9] = target: Tyrosine-protein kinase Fyn (Homo sapiens, UniProt P06241); experiment: Inhibition of Fyn
Sequence of Tyrosine-protein kinase Fyn (P06241 whole entry): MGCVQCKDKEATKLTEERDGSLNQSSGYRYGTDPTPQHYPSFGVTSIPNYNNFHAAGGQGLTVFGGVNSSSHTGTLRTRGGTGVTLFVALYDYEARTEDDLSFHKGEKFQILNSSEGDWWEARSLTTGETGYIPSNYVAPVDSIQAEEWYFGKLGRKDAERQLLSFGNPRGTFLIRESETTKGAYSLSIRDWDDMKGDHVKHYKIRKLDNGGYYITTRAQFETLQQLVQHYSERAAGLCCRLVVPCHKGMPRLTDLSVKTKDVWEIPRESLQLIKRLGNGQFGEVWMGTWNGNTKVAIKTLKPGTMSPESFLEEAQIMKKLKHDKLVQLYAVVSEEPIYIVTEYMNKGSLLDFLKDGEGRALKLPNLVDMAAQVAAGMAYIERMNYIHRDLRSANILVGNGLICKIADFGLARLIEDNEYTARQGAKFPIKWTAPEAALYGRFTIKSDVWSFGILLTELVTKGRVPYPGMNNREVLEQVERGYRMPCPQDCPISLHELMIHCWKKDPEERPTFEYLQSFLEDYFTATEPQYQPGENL

[10] = Antiproliferative activity against human MDA-MB-435S cells assessed as cell growth inhibition; type: cell-based
[11] = target: Tyrosine-protein kinase receptor UFO (Homo sapiens, UniProt P30530); experiment: Inhibition of AXL
[12] = target: Fibroblast growth factor receptor 2 (Homo sapiens, UniProt P21802); experiment: Inhibition of FGFR2
Sequence of Fibroblast growth factor receptor 2 (P21802 whole entry): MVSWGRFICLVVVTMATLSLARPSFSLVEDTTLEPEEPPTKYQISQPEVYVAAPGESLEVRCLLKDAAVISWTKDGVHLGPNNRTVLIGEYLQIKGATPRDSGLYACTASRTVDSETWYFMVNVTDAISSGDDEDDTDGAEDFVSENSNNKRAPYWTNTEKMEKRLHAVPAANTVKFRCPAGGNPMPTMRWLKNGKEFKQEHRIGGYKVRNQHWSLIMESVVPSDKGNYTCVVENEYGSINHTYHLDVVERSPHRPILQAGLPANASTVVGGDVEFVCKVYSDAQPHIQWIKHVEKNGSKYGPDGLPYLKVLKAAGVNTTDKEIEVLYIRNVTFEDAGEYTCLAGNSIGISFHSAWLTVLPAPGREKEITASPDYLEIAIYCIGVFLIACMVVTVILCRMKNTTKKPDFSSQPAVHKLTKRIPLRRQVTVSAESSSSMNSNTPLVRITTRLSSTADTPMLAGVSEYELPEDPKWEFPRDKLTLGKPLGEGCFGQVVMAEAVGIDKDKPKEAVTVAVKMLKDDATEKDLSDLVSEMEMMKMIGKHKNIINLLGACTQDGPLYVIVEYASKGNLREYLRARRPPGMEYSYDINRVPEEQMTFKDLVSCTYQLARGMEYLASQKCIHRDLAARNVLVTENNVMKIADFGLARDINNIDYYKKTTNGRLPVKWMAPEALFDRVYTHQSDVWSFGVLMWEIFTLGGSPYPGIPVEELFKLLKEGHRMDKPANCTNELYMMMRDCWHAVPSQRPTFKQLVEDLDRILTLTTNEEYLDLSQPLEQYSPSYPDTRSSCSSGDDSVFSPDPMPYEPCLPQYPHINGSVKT

T47D = experiment: Antiproliferative activity against human T47D cells assessed as cell growth inhibition; type: cell-based
Insulin receptor = Insulin receptor (Homo sapiens, UniProt P06213); experiment: Inhibition of INSR
ASPC1 = experiment: Antiproliferative activity against human AsPC1 cells assessed as cell growth inhibition; type: cell-based
[13] = Solubility of the compound in fasted state simulated intestinal fluid at 10 mM after 2 hrs by HPLC-UV analysis; type: physicochemical
In short: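 Triplicate samples made from 10 mM DMSO stocks. DMSO evaporated (1 h), residue dissolved in FaSSIF and shaken 2 h. Solutions filtered, filtrate analysed by UV or HPLC-UV against a four-point calibration curve from the stocks. Result in µg/mL.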

DU-145 = experiment: Antiproliferative activity against human DU145 cells assessed as cell growth inhibition; type: cell-based
MDA-MB-231 = experiment: Antiproliferative activity against human MDA-MB-231 cells assessed as cell growth inhibition; type: cell-based
MKN-28 = experiment: Antiproliferative activity against human MKN28 cells assessed as cell growth inhibition; type: cell-based
[14] = Clearance in mouse liver microsome at 5 uM after 60 mins by LC-MS/MS analysis; type: ADME; conditions: liver microsomes, read-out: CLH
In short: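 Test compound at 5 µM incubated with mouse liver microsomes, 1.0 mg protein/mL, in 50 mM potassium phosphate pH 7.4 at 37 °C. Started by adding NADPH generating system (glucose 6-phosphate 3.2 mM, β-NADP 2.6 mM, MgCl2 6.5 mM). Substrate depletion measured against internal standard. Intrinsic clearance is the first-order decay constant normalized to protein.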

[15] = target: Cyclin-dependent kinase 1 (Homo sapiens, UniProt P06493); experiment: Inhibition of CDK1
Sequence of Cyclin-dependent kinase 1 (P06493 whole entry): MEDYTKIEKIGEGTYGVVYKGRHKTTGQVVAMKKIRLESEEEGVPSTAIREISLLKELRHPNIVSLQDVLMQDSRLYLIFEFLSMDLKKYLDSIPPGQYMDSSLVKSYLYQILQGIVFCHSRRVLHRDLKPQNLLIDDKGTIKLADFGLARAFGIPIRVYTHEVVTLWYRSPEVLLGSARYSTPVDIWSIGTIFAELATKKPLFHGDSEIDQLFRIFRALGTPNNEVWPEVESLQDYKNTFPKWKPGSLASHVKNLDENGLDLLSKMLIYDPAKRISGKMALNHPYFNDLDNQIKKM

[16] = Inhibition of PDGFR
[17] = target: Hepatocyte growth factor receptor (Homo sapiens, UniProt P08581); experiment: Inhibition of MET
HT-29 = experiment: Antiproliferative activity against human HT-29 cells assessed as cell growth inhibition; type: cell-based
[18] = Tmax in nude mouse at 30 mg/kg, po by LC-MS/MS analysis; type: ADME, organism-based; parameters: dose 30 mg/kg, route oral; conditions: in vivo; in short: as §1
CAPAN-1 = experiment: Antiproliferative activity against human Capan1 cells assessed as cell growth inhibition; type: cell-based
QG-56 = experiment: Antiproliferative activity against human QG56 cells assessed as cell growth inhibition; type: cell-based
[19] = Antiproliferative activity against human JOK1 cells assessed as cell growth inhibition; type: cell-based
[20] = target: Insulin-like growth factor 1 receptor (Homo sapiens, UniProt P08069); experiment: Inhibition of IGF1R
Sequence of Insulin-like growth factor 1 receptor (P08069 31-736 limits assumed): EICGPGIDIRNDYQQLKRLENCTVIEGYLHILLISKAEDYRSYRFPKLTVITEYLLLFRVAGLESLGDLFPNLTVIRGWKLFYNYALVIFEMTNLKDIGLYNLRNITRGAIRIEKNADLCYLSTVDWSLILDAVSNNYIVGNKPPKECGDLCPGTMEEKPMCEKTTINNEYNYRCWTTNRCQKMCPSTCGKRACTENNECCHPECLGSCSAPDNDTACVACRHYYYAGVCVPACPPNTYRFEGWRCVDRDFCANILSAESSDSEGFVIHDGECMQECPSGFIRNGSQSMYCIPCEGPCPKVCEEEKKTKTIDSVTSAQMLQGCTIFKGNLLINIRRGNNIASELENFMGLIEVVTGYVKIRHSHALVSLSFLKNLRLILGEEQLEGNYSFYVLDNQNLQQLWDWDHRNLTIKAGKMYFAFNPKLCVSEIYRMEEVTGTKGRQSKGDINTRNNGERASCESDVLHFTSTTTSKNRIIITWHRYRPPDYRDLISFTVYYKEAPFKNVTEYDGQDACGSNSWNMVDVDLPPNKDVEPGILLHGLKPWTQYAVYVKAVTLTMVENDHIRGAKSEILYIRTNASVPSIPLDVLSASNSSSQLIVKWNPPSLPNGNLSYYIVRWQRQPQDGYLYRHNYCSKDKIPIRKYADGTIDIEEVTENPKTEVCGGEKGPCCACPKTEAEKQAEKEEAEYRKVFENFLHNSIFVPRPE
Sequence of Insulin-like growth factor 1 receptor (P08069 741-1367 limits assumed): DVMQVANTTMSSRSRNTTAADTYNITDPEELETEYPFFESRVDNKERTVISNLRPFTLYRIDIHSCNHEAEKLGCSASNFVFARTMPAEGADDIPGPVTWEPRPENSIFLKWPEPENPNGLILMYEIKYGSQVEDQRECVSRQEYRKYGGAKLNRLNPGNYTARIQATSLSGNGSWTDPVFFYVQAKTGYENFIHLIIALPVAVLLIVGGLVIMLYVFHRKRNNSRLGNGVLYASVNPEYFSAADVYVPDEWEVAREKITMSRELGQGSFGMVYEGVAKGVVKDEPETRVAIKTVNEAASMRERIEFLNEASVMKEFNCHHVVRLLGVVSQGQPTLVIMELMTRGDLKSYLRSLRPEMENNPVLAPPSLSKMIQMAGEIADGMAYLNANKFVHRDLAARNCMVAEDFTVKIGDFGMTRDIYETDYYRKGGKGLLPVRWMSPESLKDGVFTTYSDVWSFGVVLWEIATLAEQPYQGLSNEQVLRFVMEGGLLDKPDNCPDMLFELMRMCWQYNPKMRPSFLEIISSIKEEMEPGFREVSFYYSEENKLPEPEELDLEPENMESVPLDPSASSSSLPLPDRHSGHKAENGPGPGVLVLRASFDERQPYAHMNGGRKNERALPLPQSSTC

[21] = Cytotoxicity in fibroblast cells assessed as morphological change at 4 to 20 uM; type: cell-based
Mus musculus = experiment: Toxicity in human Calu6 cells xenografted BALB/c mouse assessed as body weight change at 1 to 10 mg/kg, po qd for 11 days; type: organism-based, Calu-6; parameters: dose 1-10 mg/kg, route oral; conditions: in vivo, 264 h
In short: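 Calu-6 xenografts (5.0 × 10⁶ cells s.c., female Balb/c nude mice). Once tumors reached 150 mm³, oral dosing once daily for 11 days at 1, 3 and 10 mg/kg. Body weight change recorded as percent over the treatment period.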

[22] = target: Vascular endothelial growth factor receptor 2 (Homo sapiens, UniProt P35968); experiment: Inhibition of VEGFR2

Sequence of Leukocyte tyrosine kinase receptor (P29376 whole entry): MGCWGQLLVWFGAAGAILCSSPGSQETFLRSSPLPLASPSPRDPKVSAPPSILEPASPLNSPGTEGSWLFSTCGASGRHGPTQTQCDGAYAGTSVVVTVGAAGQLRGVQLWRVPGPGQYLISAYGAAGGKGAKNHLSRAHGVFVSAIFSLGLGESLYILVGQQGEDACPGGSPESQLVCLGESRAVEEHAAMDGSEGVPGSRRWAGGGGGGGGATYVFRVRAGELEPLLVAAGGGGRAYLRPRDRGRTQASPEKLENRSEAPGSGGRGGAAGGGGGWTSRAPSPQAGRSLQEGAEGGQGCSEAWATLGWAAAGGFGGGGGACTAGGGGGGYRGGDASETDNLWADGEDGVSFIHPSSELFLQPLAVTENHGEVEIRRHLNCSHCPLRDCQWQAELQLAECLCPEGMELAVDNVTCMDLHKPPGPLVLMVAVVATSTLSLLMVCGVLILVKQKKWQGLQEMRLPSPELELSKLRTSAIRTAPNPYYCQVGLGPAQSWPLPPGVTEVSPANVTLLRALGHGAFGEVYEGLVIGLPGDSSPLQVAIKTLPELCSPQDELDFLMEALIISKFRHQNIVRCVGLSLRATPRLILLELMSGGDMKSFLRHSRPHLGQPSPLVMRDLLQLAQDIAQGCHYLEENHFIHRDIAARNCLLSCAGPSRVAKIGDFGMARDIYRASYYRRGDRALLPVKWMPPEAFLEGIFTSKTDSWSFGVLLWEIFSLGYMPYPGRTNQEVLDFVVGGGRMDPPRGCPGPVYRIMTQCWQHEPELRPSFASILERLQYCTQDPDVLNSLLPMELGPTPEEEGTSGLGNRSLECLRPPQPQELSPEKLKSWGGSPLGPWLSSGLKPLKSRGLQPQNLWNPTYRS

COc1ccc(C(=O)NC[C@H](O)CO)cc1/C=C/c1ccc(Cl)cc1
IC50 [1]: > 50 µM
IC50 (COLO 205): 18 µM
IC50 (K562): 36 µM
IC50 (NCI-H460): 30 µM
IC50 [2]: 20 µM
Cmax [3]: 9370 ng/mL
IC50 (PANC-1): 49 µM
TGI (Calu-6 [4]): Dose-dependent effect
ED50 (Calu-6 [4]): 2.3 mg/kg
IC50 (Ephrin type-A receptor 2): > 50 µM
IC50 [5]: > 50 µM
IC50 (C32): 46 µM
Activity (Calu-6 [6]): Active
CL/F [7]: 5.6 mL/min/kg
IC50 [8]: > 50 µM
IC50 (CWR22R): 21 µM
IC50 (WiDr): 15 µM
IC50 (CEM/C2): 30 µM
IC50 [9]: > 50 µM
IC50 [10]: 69 µM
IC50 [11]: > 50 µM
IC50 [12]: > 50 µM
IC50 (T47D): 7.2 µM
IC50 (Insulin receptor): > 50 µM
IC50 (ASPC1): 63 µM
solubility at 2 h, 10000 µM [13]: 263 µg/mL (≈ 727 µM)
IC50 (DU-145): 23 µM
IC50 (MDA-MB-231): 38 µM
IC50 (MKN-28): 23 µM
microsomal CLint at 5 µM [14]: 12 µL/min/mg
IC50 [15]: > 50 µM
IC50 [16]: > 50 µM
IC50 [17]: > 50 µM
IC50 (HT-29): 16 µM
Tmax [18]: 1 h
IC50 (CAPAN-1): 67 µM
IC50 (QG-56): 21 µM
IC50 [19]: 38 µM
IC50 [20]: > 50 µM
Activity [21]: Non-toxic
Activity (Mus musculus): Non-toxic
IC50 [22]: > 50 µM

COc1ccc(C(=O)NC[C@@H](O)CO)cc1/C=C/c1ccc(Cl)cc1
IC50 [1]: > 50 µM
IC50 (COLO 205): 18 µM
IC50 (K562): 29 µM
IC50 (NCI-H460): 19 µM
IC50 [2]: 17 µM
Cmax [3]: 8270 ng/mL
IC50 (PANC-1): 39 µM
TGI (Calu-6 [4]): Dose-dependent effect
ED50 (Calu-6 [4]): 3.2 mg/kg
IC50 (Ephrin type-A receptor 2): > 50 µM
IC50 [5]: > 50 µM
IC50 (C32): 38 µM
Activity (Calu-6 [6]): Active
CL/F [7]: 5.8 mL/min/kg
IC50 [8]: > 50 µM
IC50 (CWR22R): 8.6 µM
IC50 (WiDr): 7 µM
IC50 (CEM/C2): 30 µM
IC50 [9]: > 50 µM
IC50 [10]: 74 µM
IC50 [11]: > 50 µM
IC50 [12]: > 50 µM
IC50 (T47D): 4.5 µM
IC50 (Insulin receptor): > 50 µM
IC50 (ASPC1): 55 µM
solubility at 2 h, 10000 µM [13]: 225 µg/mL (≈ 622 µM)
IC50 (DU-145): 5.3 µM
IC50 (MDA-MB-231): 39 µM
IC50 (MKN-28): 15 µM
microsomal CLint at 5 µM [14]: 7 µL/min/mg
IC50 [15]: > 50 µM
IC50 [16]: > 50 µM
IC50 [17]: > 50 µM
IC50 (HT-29): 10 µM
Tmax [18]: 1 h
IC50 (CAPAN-1): 47 µM
IC50 (QG-56): 23 µM
IC50 [19]: 31 µM
IC50 [20]: > 50 µM
Activity [21]: Non-toxic
Activity (Mus musculus): Non-toxic
IC50 [22]: > 50 µM
